Results: ChEMBL document CHEMBL4825662 (J Med Chem, 2021)
In brackets after ≈: the same amount, converted by molar mass. Values belong to the compound of their own block, whether it stands above or below them.

Assays:
[1] = Half life in human hepatocytes at 3 uM measured up to 60 mins by LC-MS/MS analysis; assay type: ADME, cell-based, Hepatocyte
[2] = Protein binding in rat plasma assessed as unbound fraction at 5 uM by LC-MS/MS analysis based equilibrium dialysis method; assay type: ADME, cell-free
[3] = Cmax in CD1 mouse at 10 mg/kg, po measured after 0.083 to 24 hrs by UHPLC-TOF method; assay type: ADME, organism-based; parameters: route oral, time 0.083-24 hrs, dose 10 mg/kg; details: in vivo
[4] = Half life in Beagle dog liver microsomes preincubated followed by NADPH addition and measured up to 45 mins by LC-MS/MS analysis
[5] = Half life in CD1 mouse at 10 mg/kg, po measured after 0.083 to 24 hrs by UHPLC-TOF method; assay type: ADME, organism-based; details: in vivo, time 0.083-24 hrs
[6] = Oral bioavailability in CD1 mouse at 10 mg/kg measured after 0.03 to 24 hrs by UHPLC-TOF method; assay type: ADME, organism-based; details: in vivo, time 0.03-24 hrs
Method in brief: (§1)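 Male CD-1 mice, acclimatized and individually housed, dosed IV and PO as amorphous-solid suspension. Terminal cardiac-puncture blood into heparinized tubes on wet ice, centrifuged at 4 °C within 15 min; plasma snap-frozen at −20 °C. IV arm sampled 2 min–24 h, oral arm 5 min–24 h. Plasma analysed by UHPLC-quadrupole-TOF MS.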

[7] = Tmax in CD1 mouse at 10 mg/kg, po measured after 0.083 to 24 hrs by UHPLC-TOF method; assay type: ADME, organism-based; details: in vivo, time 0.083-24 hrs; method in brief: as §1
[8] = Apparent permeability across apical to basolateral side in MDCK-MDR1 cells at 10 uM measured at 60 mins by LC-MS/MS analysis; assay type: ADME, cell-based, Canis lupus familiaris; details: dog, MDCK-MDR1
[9] = Intrinsic clearance in Beagle dog hepatocytes at 3 uM assessed per million cells measured up to 60 mins by LC-MS/MS analysis; assay type: ADME, cell-based, Canis lupus familiaris, Hepatocyte; details: read-out: CLH
[10] = Intrinsic clearance in human hepatocytes at 3 uM assessed per million cells measured up to 60 mins by LC-MS/MS analysis; assay type: ADME, cell-based, Hepatocyte; details: read-out: CLH
[11] = Clearance in Beagle dog at 0.3 mg/kg, iv measured after 0.03 to 24 hrs by UHPLC-TOF method; assay type: ADME, organism-based, Canis lupus familiaris; details: in vivo, time 0.03-24 hrs
[12] = Protein binding in human plasma assessed as unbound fraction at 5 uM by LC-MS/MS analysis based equilibrium dialysis method; assay type: ADME, cell-free
[13] = Clearance in CD1 mouse at 1 mg/kg, iv measured after 0.083 to 24 hrs by UHPLC-TOF method; assay type: ADME, organism-based; details: in vivo, time 0.083-24 hrs
[14] = Intrinsic clearance in Sprague-Dawley rat liver microsomes preincubated followed by NADPH addition and measured up to 45 mins by LC-MS/MS analysis; assay type: ADME, Microsome
[15] = Tmax in Beagle dog at 3 mg/kg, […] by UHPLC-TOF method; assay type: ADME, organism-based, Canis lupus familiaris; details: in vivo, po
[16] = Intrinsic clearance in Beagle dog liver microsomes preincubated followed by NADPH addition and measured up to 45 mins by LC-MS/MS analysis; assay type: ADME, Canis lupus familiaris, Microsome
[17] = Intrinsic clearance in rat hepatocytes at 3 uM assessed per million cells measured up to 60 mins by LC-MS/MS analysis; assay type: ADME, cell-based, Hepatocyte; details: read-out: CLH
[18] = Cytotoxicity against human HepG2 cells by MTT assay; assay type: cell-based
Method in brief: (§2)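 Viability was assessed by MTT after culture with compound at 0.01 nM to 100 μM, run in parallel with plaque reduction assays. Values are the average of at least two testing occasions.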

[19] = Half life in Beagle dog at 0.3 mg/kg, iv measured after 0.03 to 24 hrs by UHPLC-TOF method; assay type: ADME, organism-based, Canis lupus familiaris; details: in vivo, time 0.03-24 hrs
Method in brief: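 Dogs dosed IV as a suspension of amorphous solid. Serial blood at 2, 5, 15 min and 1, 2, 4, 8, 12, 24 h into heparinized tubes, centrifuged at 4 °C for 10 min at 3000g. Plasma snap-frozen and stored at −20 °C, then analysed by UHPLC-TOF.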

[20] = Half life in CD1 mouse at 1 mg/kg, iv measured after 0.03 to 24 hrs by UHPLC-TOF method; assay type: ADME, organism-based; details: in vivo, time 0.03-24 hrs
[21] = Intrinsic clearance in human liver microsomes preincubated followed by NADPH addition and measured up to 45 mins by LC-MS/MS analysis; assay type: ADME, Microsome
[22] = Protein binding in dog plasma assessed as unbound fraction at 5 uM by LC-MS/MS analysis based equilibrium dialysis method; assay type: ADME, cell-free, Canis lupus familiaris
[23] = Half life in rat hepatocytes at 3 uM measured up to 60 mins by LC-MS/MS analysis; assay type: ADME, cell-based, Hepatocyte
[24] = Apparent permeability across basolateral side to apical side in MDCK-MDR1 cells at 10 uM measured at 60 mins by LC-MS/MS analysis; assay type: ADME, cell-based, Canis lupus familiaris; details: dog
Human orthopneumovirus [25] = experiment: Antiviral activity against Respiratory syncytial virus A2 infected in human Huh7 cells by Plaque reduction assay; assay type: functional, organism-based; details: A2, Huh-7
Method in brief: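 Huh-7 cells were infected with RSV strain A2 in the presence of compound. Values are the average of at least two testing occasions.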

[26] = Efflux ratio of apparent permeability in MDCK-MDR1 cells at 10 uM measured at 60 mins by LC-MS/MS analysis; assay type: ADME, cell-based, Canis lupus familiaris; details: dog, MDCK-MDR1
[27] = Thermodynamic solubility in PBS at 1 to 100 uM at pH 7.4 by HPLC-UV method; assay type: physicochemical; details: dose 1-100 µM, read-out: Therm_solubility
[28] = Cmax in Beagle dog at 3 mg/kg, po measured after 0.03 to 24 hrs by UHPLC-TOF method; assay type: ADME, organism-based, Canis lupus familiaris; parameters: route oral, dose 3 mg/kg, time 0.03-24 hrs; details: in vivo
[29] = Half life in human liver microsomes preincubated followed by NADPH addition and measured up to 45 mins by LC-MS/MS analysis; assay type: ADME, Microsome
[30] = Half life in Beagle dog hepatocytes at 3 uM assessed per million cells measured up to 60 mins by LC-MS/MS analysis; assay type: ADME, cell-based, Canis lupus familiaris, Hepatocyte
[31] = Oral bioavailability in Beagle dog at 3 mg/kg measured after 0.03 to 24 hrs by UHPLC-TOF method; assay type: ADME, organism-based, Canis lupus familiaris; details: in vivo, 3 mg/kg, time 0.03-24 hrs
Method in brief: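 Dogs examined by a veterinary surgeon before each session, fed 2 h post-dose, water ad libitum, dosed as amorphous-solid suspension. Serial blood into heparinized tubes, centrifuged at 4 °C for 10 min at 3000g; plasma snap-frozen at −20 °C. IV sampling 2 min–24 h, oral 15 min–24 h. Plasma analysed by UHPLC-quadrupole-TOF MS.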

[32] = Volume of distribution at steady state in CD1 mouse at 1 mg/kg, iv measured after 0.083 to 24 hrs by UHPLC-TOF method; assay type: ADME, organism-based; details: in vivo, time 0.083-24 hrs, read-out: Vdss; method in brief: as §1
[33] = Half life in Beagle dog at 3 mg/kg, po measured after 0.03 to 24 hrs by UHPLC-TOF method; assay type: ADME, organism-based, Canis lupus familiaris; details: in vivo, time 0.03-24 hrs
[34] = Cmax in Sprague-Dawley rat at 5 mg/kg, po administered via gavage measured after 0.02 to 24 hrs by tandem liquid chromatography/mass spectrometry; assay type: ADME, organism-based; parameters: route oral, dose 5 mg/kg, time upper 24 hrs, time lower 0.02 hrs; details: in vivo
Method in brief: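 Male Sprague–Dawley rats weighing 200–250 g, 3 per route, were used. The i.v. bolus was 1 mg/kg at 1 mg/mL in 40:60 dimethylacetamide/saline. Oral gavage doses were 5 or 10 mg/kg at 5 mg/mL in 1% methyl cellulose with 0.1% Tween 80. Heparinized blood was taken at 0.02–24 h (ten time points). Plasma was analyzed by LC-MS/MS after acetonitrile precipitation.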

[35] = Apparent permeability of compound in wild type MDCK at 10 uM incubated for 1 hr by LC-MS/MS assay; assay type: ADME, Canis lupus familiaris; details: dog
[36] = Half life in Sprague-Dawley rat liver microsomes preincubated followed by NADPH addition and measured up to 45 mins by LC-MS/MS analysis; assay type: ADME, Microsome
[37] = Drug metabolism in human liver microsomes assessed as metabolite M1 formation at 10 uM incubated for 60 mins by HPLC method; assay type: ADME, Microsome; details: 1 h
Method in brief: (§3)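 Compound at 10 μM was incubated with rat or human liver microsomes. Sites of metabolism were proposed from mass spectral fragmentation patterns.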

[38] = Drug metabolism in rat liver microsomes assessed as metabolite M1 formation at 10 uM incubated for 60 mins by HPLC method; assay type: ADME, Microsome; details: 1 h; method in brief: as §3
[39] = Cmax in CD1 mouse at 5 mg/kg, po measured after 0.03 to 24 hrs by UHPLC-TOF method; assay type: ADME, organism-based; parameters: route oral, time upper 24 hrs, time lower 0.03 hrs, dose 5 mg/kg; details: in vivo
[40] = Cytotoxicity against African green monkey Vero cells by MTT assay; assay type: cell-based; details: chlorocebus sabaeus; method in brief: as §2
[41] = Oral bioavailability in CD1 mouse at 5 mg/kg measured after 0.03 to 24 hrs by UHPLC-TOF method; assay type: ADME, organism-based; details: in vivo, time 0.03-24 hrs; method in brief: as §1
[42] = Volume of distribution at steady state in Sprague-Dawley rat at 1 mg/kg, iv administered […] measured after 0.02 to 24 hrs by tandem liquid chromatography/mass spectrometry; assay type: ADME, organism-based; details: in vivo, time 0.02-24 hrs, read-out: Vdss
Method in brief: (§4)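 Male Sprague–Dawley rats (200–250 g), 3 per route. IV bolus at 1 mg/kg, 1 mg/mL in 40:60 dimethylacetamide/saline; oral gavage at 5 or 10 mg/kg, 5 mg/mL in 1% methyl cellulose, 0.1% Tween 80 in water. Serial blood at 0.02–24 h (ten points) into heparin, spun at 4 °C, plasma frozen; acetonitrile protein precipitation, ESI LC-MS/MS with matrix curve and internal standards.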

[43] = Clearance in Sprague-Dawley rat at 1 mg/kg, iv administered […] measured after 0.02 to 24 hrs by tandem liquid chromatography/mass spectrometry; assay type: ADME, organism-based; details: in vivo, time 0.02-24 hrs
[44] = Kinetic solubility of compound in PBS at 200 uM at pH 7.4 by LC-MS/LC-UV analysis; assay type: physicochemical; details: read-out: Kinetic_solubility
Method in brief: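 Compound added from DMSO into PBS pH 7.4; precipitation measured across a range of concentrations.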

[45] = Oral bioavailability in Sprague-Dawley rat at 10 mg/kg administered via gavage measured after 0.02 to 24 hrs by tandem liquid chromatography/mass spectrometry; assay type: ADME, organism-based; details: in vivo, time 0.02-24 hrs; method in brief: as §4
Human orthopneumovirus [46] = experiment: Antiviral activity against Respiratory syncytial virus A2 infected in African green monkey Vero cells by Plaque reduction assay; assay type: functional, organism-based

half-life at 3 µM [1]: 3.28 h | fraction unbound at 5 µM [2]: 0.399 | Cmax [3]: 450 ng/mL | half-life [4]: 55.8 h | half-life [5]: 1.4 h | bioavailability [6]: 39.4% | Tmax [7]: 1.7 h | Papp A→B at 1 h, 10 µM [8]: 0.4 ×10⁻⁶ cm/s | hepatocyte CLint at 3 µM [9]: 0.8 µL/min/1e6 cells | hepatocyte CLint at 3 µM [10]: 7.1 µL/min/1e6 cells | clearance [11]: 19.2 mL/min/kg | fraction unbound at 5 µM [12]: 0.548 | clearance [13]: 58 mL/min/kg | Microsomal intrinsic clearance [14]: 5.2 µL/min | Tmax [15]: 0.5 h | intrinsic clearance [16]: 0.4 µL/min | hepatocyte CLint at 3 µM [17]: 21.2 µL/min/1e6 cells | half-life [19]: 5.2 h | half-life [20]: 1.7 h | intrinsic clearance (CLint) [21]: 66.4 µL/min | fraction unbound at 5 µM [22]: 0.497 | half-life at 3 µM [23]: 1.02 h | Papp B→A at 1 h, 10 µM [24]: 40.6 ×10⁻⁶ cm/s | EC50 (Human orthopneumovirus [25]): 2.4 nM | efflux ratio at 1 h, 10 µM [26]: 94 | solubility thermodynamic [27]: 1270 µM (≈ 534 µg/mL) | Cmax [28]: 505 ng/mL | half-life [29]: 0.348 h | half-life at 3 µM [30]: > 16.7 h | F [31]: 163% | Vd [32]: 5.5 L/kg | half-life [33]: 3.1 h
SMILES: NCc1ccc2c(c1)nc(CN1C(=O)C3(CC3)c3ccc(F)cc31)n2C1CCOCC1
CC50 [18]: > 25000 nM

fraction unbound at 5 µM [2]: 0.1 | Cmax [34]: 6 ng/mL | half-life [4]: > 1.67 h | Papp at 1 h, 10 µM [35]: 12 ×10⁻⁶ cm/s | half-life [36]: > 1.58 h | Drug metabolism [37]: Metabolite_Detected | Drug metabolism [38]: Metabolite_Detected | fraction unbound at 5 µM [12]: 0.07 | clearance [13]: 98 mL/min/kg | Microsomal intrinsic clearance [14]: < 19 µL/min | Cmax [39]: 6 ng/mL | intrinsic clearance [16]: < 28 µL/min | bioavailability [41]: 4% | intrinsic clearance (CLint) [21]: 592 µL/min | fraction unbound at 5 µM [22]: 0.1 | Vd [42]: 34 L/kg | clearance [43]: 98 mL/min/kg | solubility kinetic at 200 µM [44]: 155 µM (≈ 60.2 µg/mL) | solubility thermodynamic [27]: 155 µM (≈ 60.2 µg/mL) | half-life [29]: 0.0833 h | bioavailability [45]: 4% | Vd [32]: 34 L/kg | EC50 (Human orthopneumovirus [46]): 31 nM
SMILES: CC(C)CCn1c(CN2C(=O)C3(CC3)c3ccccc32)nc2cc(CN)ccc21
CC50 [40]: 15300 nM
